Laboratory results published in publication PMC11390321 (Cancer chemotherapy and pharmacology, 2024).

Tests used:
[1] = test system: P-glycoprotein (P-gp/Mdr1); settings: on the BBB; cited from earlier work
[2] = Dose linearity study: single IV dose PK, noncompartmental analysis; assay type: in vivo, female BALB/c mice; settings: for β, slope of Ln(AUC0-∞) versus Ln(dose): 2–60 mg/kg IV, power model; for AUC(0-inf) / Cmax / Tmax / Vd / half-life / AUC(0-t) / clearance: female, BALB/c, mouse, iv; for AUC(0-inf) / Cmax / Tmax / Vd / half-life / AUC(0-t) / clearance / AUC0-t/dose / AUC0-∞ /dose / AUC0–360/dose / AUCextrap / Cmax/dose / Tlast: plasma; for clearance: CL; for AUC extrapolated beyond 24 h in tissues: tissues with a quantifiable 24 h sample; for 0–24 h feces / 0–24 h urine: unchanged drug
Method in brief: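 Single ~30 s tail-vein bolus of test compound in 12% captisol (pH 4, acetic acid), 2.0, 6.0, 20 or 60 mg/kg, female BALB/c mice 5–7 weeks old, N=3 per time point. Plasma and tissues taken 5–1,440 min; pooled 24 h urine/feces from metabolic cages. LC-MS/MS with [D7] internal standard. NCA, Bailer AUC. Dose linearity via slope of Ln AUC0-∞ versus Ln dose against β=1.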

[3] = clinical; cited from earlier work

SMILES: CNCc1ccc(-c2cc(-c3nc(-c4ccc(S(=O)(=O)C(C)C)cc4)cnc3N)on2)cc1 [berzosertib]
- efflux transporter substrate [1]: substrate
- β, slope of Ln(AUC0-∞) versus Ln(dose) ([2]; Brain): 1.17 (95% CI: 0.786 – 1.56)
- β, slope of Ln(AUC0-∞) versus Ln(dose) ([2]; Kidney): 1.35 (95% CI: 0.960 – 1.73)
- β, slope of Ln(AUC0-∞) versus Ln(dose) ([2]; Lung): 1.30 (95% CI: 0.804 – 1.79)
- unchanged drug recovered in feces ([2]; across all groups (2–60 mg/kg IV), 0–24 h): < 4%
- increase in volume of distribution (Vd) ([2]; between 2 and 60 mg/kg IV): more than 3 fold
- AUC(0-inf) ([2]; 2 mg/kg): 867 ng·h/mL
- Cmax ([2]; 2 mg/kg): 1480 ng/mL
- Tmax ([2]; 2 mg/kg): 5 min
- Vd ([2]; 2 mg/kg): 8.49 L/kg
- half-life ([2]; 2 mg/kg): 2.55 h
- AUC(0-t) ([2]; 2 mg/kg, AUC0-t, 2.0 mg/kg IV): 765 ng·h/mL
- AUC(0-t) ([2]; 2 mg/kg, AUC0–360, plasma, 2.0 mg/kg IV): 765 ng·h/mL
- AUC(0-inf) ([2]; 6 mg/kg): 2450 ng·h/mL
- Cmax ([2]; 6 mg/kg): 3470 ng/mL
- Tmax ([2]; 6 mg/kg): 5 min
- Vd ([2]; 6 mg/kg): 9.63 L/kg
- half-life ([2]; 6 mg/kg): 2.73 h
- AUC(0-t) ([2]; 6 mg/kg, AUC0-t, 6.0 mg/kg IV): 2100 ng·h/mL
- AUC(0-t) ([2]; 6 mg/kg, AUC0–360, plasma, 6.0 mg/kg IV): 2100 ng·h/mL
- AUC(0-inf) ([2]; 20 mg/kg): 10200 ng·h/mL
- Cmax ([2]; 20 mg/kg): 10200 ng/mL
- Tmax ([2]; 20 mg/kg): 5 min
- Vd ([2]; 20 mg/kg): 11.9 L/kg
- half-life ([2]; 20 mg/kg): 4.22 h
- AUC(0-t) ([2]; 20 mg/kg, AUC0-t, 20 mg/kg IV): 10100 ng·h/mL
- AUC(0-t) ([2]; 20 mg/kg, AUC0–360, plasma, 20 mg/kg IV): 7070 ng·h/mL
- clearance ([2]; 20 mg/kg, calculated using AUC0-∞, 20 mg/kg IV): 32.6 mL/min/kg
- clearance ([2]; 20 mg/kg, calculated using AUC0–360, 20 mg/kg IV): 47.2 mL/min/kg
- AUC(0-inf) ([2]; 60 mg/kg): 35400 ng·h/mL
- Cmax ([2]; 60 mg/kg): 21200 ng/mL
- Tmax ([2]; 60 mg/kg): 5 min
- Vd ([2]; 60 mg/kg): 25.6 L/kg
- half-life ([2]; 60 mg/kg): 10.5 h
- AUC(0-t) ([2]; 60 mg/kg, AUC0-t, 60 mg/kg IV): 29400 ng·h/mL
- AUC(0-t) ([2]; 60 mg/kg, AUC0–360, plasma, 60 mg/kg IV): 15500 ng·h/mL
- AUC0-t/dose ([2]; 2.0 mg/kg IV): 23.0
- AUC0-∞ /dose ([2]; 2.0 mg/kg IV): 26.0
- AUC0–360/dose ([2]; 2.0 mg/kg IV): 23.0
- AUCextrap ([2]; 2.0 mg/kg IV): 11.7%
- Cmax/dose ([2]; 2.0 mg/kg IV): 0.738
- Tlast ([2]; 2.0 mg/kg IV): 360 min
- AUC0-t/dose ([2]; 6.0 mg/kg IV): 21.1
- AUC0-∞ /dose ([2]; 6.0 mg/kg IV): 24.6
- AUC0–360/dose ([2]; 6.0 mg/kg IV): 21.1
- AUCextrap ([2]; 6.0 mg/kg IV): 14.2%
- Cmax/dose ([2]; 6.0 mg/kg IV): 0.578
- Tlast ([2]; 6.0 mg/kg IV): 360 min
- AUC0-t/dose ([2]; 20 mg/kg IV): 30.3
- AUC0-∞ /dose ([2]; 20 mg/kg IV): 30.7
- AUC0–360/dose ([2]; 20 mg/kg IV): 21.2
- AUCextrap ([2]; 20 mg/kg IV): 1.39%
- Cmax/dose ([2]; 20 mg/kg IV): 0.512
- AUC0-t/dose ([2]; 60 mg/kg IV): 29.4
- AUC0-∞ /dose ([2]; 60 mg/kg IV): 35.4
- AUC0–360/dose ([2]; 60 mg/kg IV): 15.5
- AUCextrap ([2]; 60 mg/kg IV): 17.0%
- Cmax/dose ([2]; 60 mg/kg IV): 0.353
- AUC extrapolated beyond 24 h in tissues ([2]; 60 mg/kg): > 20%
- AUC extrapolated beyond 24 h in tissues ([2]; 2, 6 and 20 mg/kg groups): < 3%
- 0–24 h feces ([2]; 2.0 mg/kg IV): 1.78 % dose
- 0–24 h urine ([2]; 2.0 mg/kg IV): 40.6 % dose
- 0–24 h feces ([2]; 6.0 mg/kg IV): 3.41 % dose
- 0–24 h urine ([2]; 6.0 mg/kg IV): 49.2 % dose
- 0–24 h feces ([2]; 20 mg/kg IV): 1.48 % dose
- 0–24 h urine ([2]; 20 mg/kg IV): 55.8 % dose
- 0–24 h feces ([2]; 60 mg/kg IV): 2.02 % dose
- 0–24 h urine ([2]; 60 mg/kg IV, 60 mg/kg): 28 % dose
- dose up to which plasma PK is dose-proportionate [3]: up to 240 mg/m^2
